{"source": "ChEMBL document CHEMBL5724801", "about": "“EUbOPEN Chemogenomics Library - Multiplex” (2024)", "tested_on": "HEK-293T", "assay": "Multiplex assay against HEK293T", "format": "toxicity, cell-based", "details": "human", "in_short": "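Per cents of healthy-nucleus cells form the tubulin, mitochondrial-mass and membrane-permeability phenotype values. Live cells were stained at seeding with Hoechst33342, BioTracker Green Microtubule Cytoskeleton Dye, MitoTracker Red and Annexin V Alexa Fluor 680. After compound addition they were imaged on a CQ1 microscope at 37°C and 5% CO2, and CellPathfinder machine-learning gating split them into Hoechst high-intensity objects or normal cells, normal cells into healthy, pyknosed or fragmented nuclei, and pyknosed cells into mitotic or apoptotic.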", "key": {"[1]": {"details": "12 h, 1 µM, compound concentration 1 uM"}, "[2]": {"details": "12 h, 10 µM, compound concentration 10 uM"}, "[3]": {"details": "24 h, 1 µM, compound concentration 1 uM"}, "[4]": {"details": "24 h, 10 µM, compound concentration 10 uM"}, "[5]": {"details": "48 h, 1 µM, compound concentration 1 uM"}, "[6]": {"details": "48 h, 10 µM, compound concentration 10 uM"}}, "note": "“And” between values parts separate entries of the source, which are not always exact repeats. Identical values can stand only once.", "data": [{"molecule": "O=C(NCCO)c1cccc(-c2cc(Nc3ccc(OC(F)(F)F)cc3)ncn2)c1", "values": [{"measurement": "Population Apoptotic (%)", "setting": "[1]", "result": "27% and 40%"}, {"measurement": "Population Fragmented Nuclei (%)", "setting": "[1]", "result": "7% and 4%"}, {"measurement": "Population Healthy Nuclei (%)", "setting": "[1]", "result": "78% and 77%"}, {"measurement": "Population Hoechst High Intensity Objects (%)", "setting": "[1]", "result": "8% and 6%"}, {"measurement": "Population Membrane Permeable-Phenotype (%)", "setting": "[1]", "result": 0, "unit": "%"}, {"measurement": "Population Mitochondria Different-Phenotype (%)", "setting": "[1]", "result": "47% and 60%"}, {"measurement": "Population Mitotic Cells (%)", "setting": "[1]", "result": "72% and 59%"}, {"measurement": "Population Normal (%)", "setting": "[1]", "result": "91% and 93%"}, {"measurement": "Population Pyknosed Nuclei (%)", "setting": "[1]", "result": "13% and 17%"}, {"measurement": "Population Tubulin-Different-Phenotype (%)", "setting": "[1]", "result": "23% and 16%"}, {"measurement": "Total Cell Count", "setting": "[1]", "result": "409 and 262"}, {"measurement": "Population Apoptotic (%)", "setting": "[2]", "result": "55% and 63%"}, {"measurement": "Population Fragmented Nuclei (%)", "setting": "[2]", "result": "6% and 5%"}, {"measurement": "Population Healthy Nuclei (%)", "setting": "[2]", "result": "76% and 73%"}, {"measurement": "Population Hoechst High Intensity Objects (%)", "setting": "[2]", "result": "10% and 12%"}, {"measurement": "Population Membrane Permeable-Phenotype (%)", "setting": "[2]", "result": 0, "unit": "%"}, {"measurement": "Population Mitochondria Different-Phenotype (%)", "setting": "[2]", "result": "69% and 74%"}, {"measurement": "Population Mitotic Cells (%)", "setting": "[2]", "result": "44% and 36%"}, {"measurement": "Population Normal (%)", "setting": "[2]", "result": "89% and 87%"}, {"measurement": "Population Pyknosed Nuclei (%)", "setting": "[2]", "result": "17% and 21%"}, {"measurement": "Population Tubulin-Different-Phenotype (%)", "setting": "[2]", "result": "49% and 26%"}, {"measurement": "Total Cell Count", "setting": "[2]", "result": "374 and 325"}, {"measurement": "Population Apoptotic (%)", "setting": "[3]", "result": "26% and 41%"}, {"measurement": "Population Fragmented Nuclei (%)", "setting": "[3]", "result": "11% and 7%"}, {"measurement": "Population Healthy Nuclei (%)", "setting": "[3]", "result": "78% and 79%"}, {"measurement": "Population Hoechst High Intensity Objects (%)", "setting": "[3]", "result": "4% and 6%"}, {"measurement": "Population Membrane Permeable-Phenotype (%)", "setting": "[3]", "result": 0, "unit": "%"}, {"measurement": "Population Mitochondria Different-Phenotype (%)", "setting": "[3]", "result": "21% and 38%"}, {"measurement": "Population Mitotic Cells (%)", "setting": "[3]", "result": "73% and 58%"}, {"measurement": "Population Normal (%)", "setting": "[3]", "result": "95% and 93%"}, {"measurement": "Population Pyknosed Nuclei (%)", "setting": "[3]", "result": "10% and 13%"}, {"measurement": "Population Tubulin-Different-Phenotype (%)", "setting": "[3]", "result": "15% and 17%"}, {"measurement": "Total Cell Count", "setting": "[3]", "result": "538 and 331"}, {"measurement": "Population Apoptotic (%)", "setting": "[4]", "result": "39% and 50%"}, {"measurement": "Population Fragmented Nuclei (%)", "setting": "[4]", "result": "5% and 6%"}, {"measurement": "Population Healthy Nuclei (%)", "setting": "[4]", "result": "80% and 77%"}, {"measurement": "Population Hoechst High Intensity Objects (%)", "setting": "[4]", "result": "7% and 14%"}, {"measurement": "Population Membrane Permeable-Phenotype (%)", "setting": "[4]", "result": 0, "unit": "%"}, {"measurement": "Population Mitochondria Different-Phenotype (%)", "setting": "[4]", "result": "61% and 56%"}, {"measurement": "Population Mitotic Cells (%)", "setting": "[4]", "result": "60% and 50%"}, {"measurement": "Population Normal (%)", "setting": "[4]", "result": "92% and 85%"}, {"measurement": "Population Pyknosed Nuclei (%)", "setting": "[4]", "result": "14% and 15%"}, {"measurement": "Population Tubulin-Different-Phenotype (%)", "setting": "[4]", "result": "38% and 22%"}, {"measurement": "Total Cell Count", "setting": "[4]", "result": "447 and 354"}, {"measurement": "Population Apoptotic (%)", "setting": "[5]", "result": "17% and 37%"}, {"measurement": "Population Fragmented Nuclei (%)", "setting": "[5]", "result": "12% and 9%"}, {"measurement": "Population Healthy Nuclei (%)", "setting": "[5]", "result": "80% and 79%"}, {"measurement": "Population Hoechst High Intensity Objects (%)", "setting": "[5]", "result": "3% and 5%"}, {"measurement": "Population Membrane Permeable-Phenotype (%)", "setting": "[5]", "result": "2% and 0%"}, {"measurement": "Population Mitochondria Different-Phenotype (%)", "setting": "[5]", "result": "17% and 23%"}, {"measurement": "Population Mitotic Cells (%)", "setting": "[5]", "result": "82% and 62%"}, {"measurement": "Population Normal (%)", "setting": "[5]", "result": "96% and 94%"}, {"measurement": "Population Pyknosed Nuclei (%)", "setting": "[5]", "result": "7% and 10%"}, {"measurement": "Population Tubulin-Different-Phenotype (%)", "setting": "[5]", "result": "13% and 9%"}, {"measurement": "Total Cell Count", "setting": "[5]", "result": "897 and 476"}, {"measurement": "Population Apoptotic (%)", "setting": "[6]", "result": "41% and 58%"}, {"measurement": "Population Fragmented Nuclei (%)", "setting": "[6]", "result": "10% and 16%"}, {"measurement": "Population Healthy Nuclei (%)", "setting": "[6]", "result": "79% and 72%"}, {"measurement": "Population Hoechst High Intensity Objects (%)", "setting": "[6]", "result": "8% and 17%"}, {"measurement": "Population Membrane Permeable-Phenotype (%)", "setting": "[6]", "result": "1% and 0%"}, {"measurement": "Population Mitochondria Different-Phenotype (%)", "setting": "[6]", "result": 36, "unit": "%"}, {"measurement": "Population Mitotic Cells (%)", "setting": "[6]", "result": "58% and 41%"}, {"measurement": "Population Normal (%)", "setting": "[6]", "result": "91% and 82%"}, {"measurement": "Population Pyknosed Nuclei (%)", "setting": "[6]", "result": "10% and 11%"}, {"measurement": "Population Tubulin-Different-Phenotype (%)", "setting": "[6]", "result": "18% and 13%"}, {"measurement": "Total Cell Count", "setting": "[6]", "result": "595 and 504"}]}, {"molecule": "CNc1nc(NCc2ncccn2)c2c(-c3ccc4ncccc4c3)c[nH]c2n1", "values": [{"measurement": "Population Apoptotic (%)", "setting": "[1]", "result": "9.22% and 10.1%"}, {"measurement": "Population Fragmented Nuclei (%)", "setting": "[1]", "result": "2.26% and 3.88%"}, {"measurement": "Population Hoechst High Intensity Objects (%)", "setting": "[1]", "result": "0.25% and 0%"}, {"measurement": "Population Membrane Permeable-Phenotype (%)", "setting": "[1]", "result": "0.81% and 0%"}, {"measurement": "Population Mitotic Cells (%)", "setting": "[1]", "result": "90.78% and 89.9%"}, {"measurement": "Population Normal (%)", "setting": "[1]", "result": "99.75% and 100%"}, {"measurement": "Population Pyknosed Nuclei (%)", "setting": "[1]", "result": "35.43% and 76.74%"}, {"measurement": "Population Apoptotic (%)", "setting": "[2]", "result": "13.38% and 23.23%"}, {"measurement": "Population Fragmented Nuclei (%)", "setting": "[2]", "result": "2.88% and 3.98%"}, {"measurement": "Population Hoechst High Intensity Objects (%)", "setting": "[2]", "result": "0.64% and 0%"}, {"measurement": "Population Membrane Permeable-Phenotype (%)", "setting": "[2]", "result": 0, "unit": "%"}, {"measurement": "Population Mitotic Cells (%)", "setting": "[2]", "result": "86.62% and 76.77%"}, {"measurement": "Population Normal (%)", "setting": "[2]", "result": "99.36% and 100%"}, {"measurement": "Population Pyknosed Nuclei (%)", "setting": "[2]", "result": "45.51% and 88.07%"}, {"measurement": "Population Tubulin-Different-Phenotype (%)", "setting": "[2]", "result": "20.5% and 42.86%"}, {"measurement": "Total Cell Count", "setting": "[2]", "result": "314 and 176"}, {"measurement": "Population Apoptotic (%)", "setting": "[3]", "result": "7.44% and 13.04%"}, {"measurement": "Population Fragmented Nuclei (%)", "setting": "[3]", "result": "1.55% and 3.01%"}, {"measurement": "Population Healthy Nuclei (%)", "setting": "[3]", "result": "79.72% and 45.11%"}, {"measurement": "Population Hoechst High Intensity Objects (%)", "setting": "[3]", "result": "0.15% and 0%"}, {"measurement": "Population Membrane Permeable-Phenotype (%)", "setting": "[3]", "result": "0.78% and 0%"}, {"measurement": "Population Mitochondria Different-Phenotype (%)", "setting": "[3]", "result": "15.34% and 13.33%"}, {"measurement": "Population Mitotic Cells (%)", "setting": "[3]", "result": "92.56% and 86.96%"}, {"measurement": "Population Normal (%)", "setting": "[3]", "result": "99.85% and 100%"}, {"measurement": "Population Pyknosed Nuclei (%)", "setting": "[3]", "result": "18.73% and 51.88%"}, {"measurement": "Population Tubulin-Different-Phenotype (%)", "setting": "[3]", "result": "9.13% and 10%"}, {"measurement": "Population Apoptotic (%)", "setting": "[4]", "result": "21.74% and 18.6%"}, {"measurement": "Population Fragmented Nuclei (%)", "setting": "[4]", "result": "2.16% and 2.65%"}, {"measurement": "Population Healthy Nuclei (%)", "setting": "[4]", "result": "75.72% and 29.1%"}, {"measurement": "Population Hoechst High Intensity Objects (%)", "setting": "[4]", "result": 0, "unit": "%"}, {"measurement": "Population Membrane Permeable-Phenotype (%)", "setting": "[4]", "result": "2.22% and 7.27%"}, {"measurement": "Population Mitochondria Different-Phenotype (%)", "setting": "[4]", "result": "39.37% and 32.73%"}, {"measurement": "Population Mitotic Cells (%)", "setting": "[4]", "result": "78.26% and 81.4%"}, {"measurement": "Population Normal (%)", "setting": "[4]", "result": 100, "unit": "%"}, {"measurement": "Population Tubulin-Different-Phenotype (%)", "setting": "[4]", "result": "28.89% and 25.45%"}, {"measurement": "Total Cell Count", "setting": "[4]", "result": "416 and 189"}, {"measurement": "Population Fragmented Nuclei (%)", "setting": "[5]", "result": "3.92% and 2.35%"}, {"measurement": "Population Healthy Nuclei (%)", "setting": "[5]", "result": "88.02% and 64.71%"}, {"measurement": "Population Hoechst High Intensity Objects (%)", "setting": "[5]", "result": "0% and 0.58%"}, {"measurement": "Population Membrane Permeable-Phenotype (%)", "setting": "[5]", "result": "3.68% and 0.91%"}, {"measurement": "Population Mitochondria Different-Phenotype (%)", "setting": "[5]", "result": "13.1% and 22.73%"}, {"measurement": "Population Mitotic Cells (%)", "setting": "[5]", "result": "93.46% and 80.36%"}, {"measurement": "Population Normal (%)", "setting": "[5]", "result": "100% and 99.42%"}, {"measurement": "Population Apoptotic (%)", "setting": "[6]", "result": "10.91% and 21.43%"}, {"measurement": "Population Fragmented Nuclei (%)", "setting": "[6]", "result": "4.49% and 5.56%"}, {"measurement": "Population Healthy Nuclei (%)", "setting": "[6]", "result": "86.38% and 55.56%"}, {"measurement": "Population Hoechst High Intensity Objects (%)", "setting": "[6]", "result": "0% and 2.7%"}, {"measurement": "Population Membrane Permeable-Phenotype (%)", "setting": "[6]", "result": "2.12% and 5%"}, {"measurement": "Population Mitochondria Different-Phenotype (%)", "setting": "[6]", "result": "57.5% and 60%"}, {"measurement": "Population Mitotic Cells (%)", "setting": "[6]", "result": "89.09% and 78.57%"}, {"measurement": "Population Normal (%)", "setting": "[6]", "result": "100% and 97.3%"}]}]}
